These results are taken from ChEMBL document CHEMBL1135463 (J Med Chem, 2002).

The subject of experiment [1] is BXPC-3. The experiment in a line: In vitro growth inhibition of BXPC-3 (human pancreatic adenocarcinoma) cell line. Type of experiment: functional.
Experiment [2] relates to DU-145. The experiment in a line: In vitro growth inhibition of DU-145 (human prostate carcinoma) cell line. Type of experiment: functional.
Experiment [3] is described as follows: In vitro growth inhibition of NCI-H460 (human non-small cell lung carcinoma) cell line. Type of experiment: functional.
Experiment [4] has as its system P388. Description: In vitro inhibition of P388 (murine leukemia) cell proliferation. The class given is functional. As to conditions: Mus musculus, read-out: ED50 (the source's name).
The subject of experiment [5] is SF-268. The experiment in a line: In vitro growth inhibition of central nervous system SF-268 cell line. Type of experiment: functional. The following applies: Homo sapiens.
For another experiment, the system named is Neisseria gonorrhoeae. The experiment in a line: The minimum inhibitory concentration (MIC) that inhibits all visible growth of the Neisseria gonorrhoeae (bacteria). Type of experiment: functional. In a few lines:
(§1)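 Broth microdilution following NCCLS reference methods (M7-A4 for aerobic bacteria, the yeast broth dilution standard for fungi). MIC is the lowest compound concentration giving optically clear wells, with no visible growth of the test organism.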

Experiment [6] concerns KM-20L2. The experiment in a line: In vitro growth inhibition of KM20L2 cell line. The class given is functional. The following applies: Homo sapiens.
A further experiment relates to MCF7. Description: Cell growth inhibition of breast MCF-7 cells, expressed as 50% reduction in the net protein increase. The class given is functional. As to conditions: Homo sapiens.
Experiment [7] deals with BXPC-3. Description: Cell growth inhibition against pancreatic BXPC-3 cells, 50% reduction in the net protein increase. The class given is functional. The following applies: Homo sapiens. In a few lines:
(§2)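 Human tumour lines kept in 5% FBS/RPMI-1640, plated and incubated 24 h before compound dilutions were added. Exposure 48 h, then TCA fixation, washing and sulforhodamine B staining, with optical density read on a plate reader. GI50 is the concentration giving a 50% reduction in net protein increase, calculated from the OD data.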

The test system of experiment [8] is DU-145. The experiment in a line: Cell growth inhibition of prostate DU-145 cells, expressed as 50% reduction in the net protein increase. Type of experiment: functional. As to conditions: Homo sapiens. In a few lines:
as §2

The subject of another experiment is NCI-H460. The experiment in a line: Cell growth inhibition of lung-NSC NCI-H460 cells, expressed as 50% reduction in the net protein increase. The following applies: Homo sapiens. Type of experiment: functional. In a few lines: as §2
Experiment [9] relates to P388. The experiment in a line: Evaluated for cell growth inhibition of the mouse leukemia P388 cells in 10% horse serum/Fisher media. As to conditions: read-out: ED50 (the source's name). Type of experiment: functional. In a few lines: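 Murine P388 leukaemia cells grown in 10% horse serum/Fisher medium, incubated 24 h, then compound dilutions added. After 48 h, cells counted on a Coulter Z1 particle counter and the ED50 for growth inhibition calculated.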

Experiment [10] concerns SF-268. The experiment in a line: Cell growth inhibition of central nervous system (CNS) SF-268 cells, expressed as 50% reduction in the net protein increase. The class given is functional. As to conditions: Homo sapiens. In a few lines:
as §2

Experiment [11] concerns the target T1, Tubulin (Bos taurus, UniProt Q6B856+Q862L2+Q862F3). The experiment in a line: (§3) Inhibition of tubulin polymerization reported as IC50. Type of experiment: functional. In a few lines: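 Tubulin at 10 µM with a range of drug concentrations. Extent of assembly read after 20 min at 30 °C. IC50 taken from the concentration needed to halve assembly.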
Experiment [12] concerns the target T2, Tubulin (Bos taurus) (UniProt Q6B856+Q862L2+Q862F3). Description: Inhibition of radiolabeled [3H]colchicine binding to tubulin at a concentration of 2 uM of the compound. Type of experiment: protein assay. In a few lines: (§4)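 [3H]colchicine 5.0 µM incubated with tubulin 1.0 µM plus inhibitor at the stated level, 10 min at 37 °C, then colchicine binding measured. Reported as percent inhibition.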

Experiment [13] deals with T2, Tubulin (Bos taurus). Description: Inhibition of radiolabeled [3H]colchicine binding to tubulin at a concentration of 5 uM of the compound. The class given is protein assay. In a few lines: as §4
In a further experiment the test system is Candida albicans. Description: The minimum inhibitory concentration (MIC) that inhibits all visible growth of the Candida albicans (fungus) at 64 ug/mL; NI is no inhibition. The class given is functional, organism-based. In a few lines:
as §1

Another experiment relates to Cryptococcus neoformans. The experiment in a line: Minimum inhibitory concentration (MIC) that inhibits all visible growth of the Cryptococcus neoformans (fungus) at 64 ug/mL; NI is no inhibition. Type of experiment: functional, organism-based. In a few lines:
as §1

Another experiment deals with Enterobacter cloacae. The experiment in a line: The minimum inhibitory concentration (MIC) that inhibits all visible growth of the Enterobacter cloacae (bacteria) at 64 ug/mL; NI is no inhibition. The class given is functional, organism-based. In a few lines:
as §1

The subject of experiment [14] is Enterococcus faecalis. Description: the minimum inhibitory concentration (MIC) that inhibits all visible growth of the Enterococcus faecalis (bacteria) at 64 ug/mL; NI is no inhibition. Type of experiment: functional, organism-based. In a few lines:
as §1

A further experiment has as its system Escherichia coli. Description: The minimum inhibitory concentration (MIC) that inhibits all visible growth of the Escherichia coli (bacteria) at 64 ug/mL; NI is no inhibition. Type of experiment: functional, organism-based. In a few lines:
as §1

Experiment [15] relates to Enterococcus faecalis. Description: The minimum inhibitory concentration (MIC) that inhibits all visible growth of the Enterococcus faecalis (bacteria) at 64 ug/mL; NI is no inhibition. The class given is functional, organism-based. In a few lines: as §1
In another experiment the test system is Micrococcus luteus. The experiment in a line: the minimum inhibitory concentration (MIC) that inhibits all visible growth of the Micrococcus luteus (bacteria) at 64 ug/mL; NI is no inhibition. The class given is functional, organism-based. In a few lines:
as §1

Another experiment relates to Staphylococcus aureus. Description: The minimum inhibitory concentration (MIC) that inhibits all visible growth of the Staphylococcus aureus (bacteria) at 64 ug/mL; NI is no inhibition. The class given is functional, organism-based. In a few lines:
as §1

In experiment [16] the test system is Stenotrophomonas maltophilia. The experiment in a line: The minimum inhibitory concentration (MIC) that inhibits all visible growth of the Stenotrophomonas maltophilia (bacteria) at 64 ug/mL; NI is no inhibition. The class given is functional, organism-based. In a few lines:
as §1

In experiment [17] the test system is Streptococcus pneumoniae. The experiment in a line: The minimum inhibitory concentration (MIC) that inhibits all visible growth of the Streptococcus pneumoniae (bacteria). The class given is functional. In a few lines: as §1
Experiment [18] relates to KM-20L2. The experiment in a line: Cell growth inhibition of colon KM20L2 cells, expressed as 50% reduction in the net protein increase. Type of experiment: functional. As to conditions: Homo sapiens. In a few lines:
as §2

In experiment [19] the test system is Streptococcus pneumoniae. The experiment in a line: The minimum inhibitory concentration (MIC) that inhibits all visible growth of the Streptococcus pneumoniae (bacteria) at 64 ug/mL; NI is no inhibition. The class given is functional, organism-based. In a few lines:
as §1

In experiment [20] the target is T1, Tubulin. Described as §3. Type of experiment: functional. This is another data set of the same source.

Structures are written as SMILES. ≈ marks a conversion by molar mass, not a printed value. Calls of active or inactive are those of the source.

The term GI50 denotes the concentration giving 50% growth inhibition. A lower GI50 goes with greater sensitivity of the cells. Consider `COc1ccc(/C=C/c2cc(OC)cc(OC)c2)cc1` [TRISMETHOXYRESVERATROL], for which the concentration for 50% growth inhibition (GI50) in the experiment on BXPC-3 [1] came out at 0.35 µg/mL (≈ 1.29 µM); with DU-145 [2] it was 1.5 µg/mL (≈ 5.55 µM); in experiment [3] it was 0.62 µg/mL (≈ 2.29 µM); with SF-268 [5] it was 0.56 µg/mL (≈ 2.07 µM). In addition, the EC50 with P388 [4] came out at 2.77 µg/mL (≈ 10.2 µM).

Broadly, the MIC is the smallest concentration in the dilution series that meets the test's criterion for growth inhibition. Compound `Oc1ccc(/C=C/c2cc(O)cc(O)c2)cc1` [RESVERATROL] returned an MIC against Neisseria gonorrhoeae of 16 µg/mL (≈ 70.1 µM). The EC50 with P388 [4] worked out at 4.49 µg/mL (≈ 19.7 µM).

Consider `COc1ccc(/C=C\c2cc(O)cc(O)c2)cc1`, for which the 50% growth inhibitory concentration (GI50) is 14.1 µg/mL (≈ 58.2 µM) in the experiment on BXPC-3 [1]; 10.6 µg/mL (≈ 43.8 µM) in the experiment on DU-145 [2]; 17.7 µg/mL (≈ 73.1 µM) with KM-20L2 [6]; 6.4 µg/mL (≈ 26.4 µM) in [3]; 15.6 µg/mL (≈ 64.4 µM) in the experiment on SF-268 [5]; 12.7 µg/mL (≈ 52.4 µM) in the experiment on MCF7. The same compound displayed an MIC in the experiment on Neisseria gonorrhoeae of 16 µg/mL (≈ 66 µM). Moreover, in the experiment on P388 [4], the EC50 was 2.75 µg/mL (≈ 11.4 µM).

Regarding `COc1ccc(/C=C/c2cc(O)cc(O)c2)cc1` [RESVERATROL 4'-METHYL ETHER], the concentration for 50% growth inhibition (GI50) in the experiment on BXPC-3 [1] was 6.3 µg/mL (≈ 26 µM); in the experiment on DU-145 [2], 2.7 µg/mL (≈ 11.1 µM); with KM-20L2 [6] it was 3.8 µg/mL (≈ 15.7 µM); in experiment [3], 6.8 µg/mL (≈ 28.1 µM); in the experiment with SF-268 [5], 3.1 µg/mL (≈ 12.8 µM); in the experiment on MCF7 it was 3.4 µg/mL (≈ 14 µM). Further, the EC50 in the experiment with P388 [4] amounted to 28.9 µg/mL (≈ 119 µM).

For orientation: IC50 means the concentration at which inhibition is half-maximal. Higher therefore signals lower potency. In general, inhibition refers to the share of the control response that was lost under treatment. On to `COc1ccc(/C=C\c2cc(OC)cc(OC)c2)cc1` [8Z-3,4',5-TRIMETHOXYSTILBENE], for which the 50% growth inhibitory concentration (GI50) in the experiment on BXPC-3 [7] was 0.0034 µg/mL (≈ 0.0126 µM); in the experiment on DU-145 [8], 0.0054 µg/mL (≈ 0.02 µM); with NCI-H460, 0.0028 µg/mL (≈ 0.0104 µM); in the experiment on SF-268 [10] it was 0.0044 µg/mL (≈ 0.0163 µM). Further, in the experiment with P388 [9], the EC50 is 0.0262 µg/mL (≈ 0.0969 µM). On Tubulin [11], this compound displayed a half-inhibitory concentration (IC50) of 1.8 µM. Also, the inhibition on Tubulin (Bos taurus) [12] stood at 88%; on Tubulin (Bos taurus) [13], 95%.

With `COc1cc(OC)cc(C(O)c2ccc(O)cc2)c1` (centres undefined), the GI50 is 1.3 µg/mL (≈ 4.99 µM) in the experiment with BXPC-3 [1]; 5.8 µg/mL (≈ 22.3 µM) with DU-145 [2]; 5.3 µg/mL (≈ 20.4 µM) in the experiment on KM-20L2 [6]; 2.3 µg/mL (≈ 8.84 µM) in [3]; 0.65 µg/mL (≈ 2.5 µM) in the experiment with SF-268 [5]; 2 µg/mL (≈ 7.68 µM) with MCF7. Moreover, the MIC result with Candida albicans, in the experiment with Cryptococcus neoformans, with Enterobacter cloacae, in the experiment on Enterococcus faecalis [14], with Escherichia coli and in the experiment with Enterococcus faecalis [15] was “inactive” each time. For the same compound, the MIC result (in the experiment on Micrococcus luteus; with Staphylococcus aureus; in experiment [16]) was “inactive” each time. The MIC in the experiment with Neisseria gonorrhoeae was found to be 4 µg/mL (≈ 15.4 µM); in the experiment with Streptococcus pneumoniae [17], 16 µg/mL (≈ 61.5 µM). Also, the EC50 in the experiment with P388 [4] is more than 10 µg/mL.

On to `COc1ccc(/C=C\c2cc(OC)c(OC)c(OC)c2)cc1O` [COMBRETASTATIN A4], for which the GI50 with BXPC-3 [7] is 0.39 µg/mL (≈ 1.23 µM); in the experiment with DU-145 [8], 0.0008 µg/mL (≈ 0.00253 µM); in the experiment on KM-20L2 [18], 0.34 µg/mL (≈ 1.07 µM); in the experiment on NCI-H460, 0.0006 µg/mL (≈ 0.0019 µM); in the experiment on SF-268 [10], more than 0.01 µg/mL. The EC50 in the experiment on P388 [9] was 0.0003 µg/mL (≈ 0.000948 µM).

Regarding `COc1ccc(C(=O)c2cc(OC)cc(OC)c2)cc1`, the GI50 in the experiment with BXPC-3 [7] worked out at 0.42 µg/mL (≈ 1.54 µM); in the experiment with DU-145 [8], 1.2 µg/mL (≈ 4.41 µM); with KM-20L2 [18], 0.42 µg/mL (≈ 1.54 µM); with NCI-H460, 0.53 µg/mL (≈ 1.95 µM); with SF-268 [10] it was 0.86 µg/mL (≈ 3.16 µM). Besides, the MIC result with Candida albicans, with Cryptococcus neoformans, in the experiment with Enterobacter cloacae, in the experiment with Enterococcus faecalis [14], with Escherichia coli and in the experiment with Enterococcus faecalis [15] was “inactive” throughout. Also, the MIC entry (with Micrococcus luteus; in the experiment on Staphylococcus aureus; in [16]; in the experiment with Streptococcus pneumoniae [19]) was “inactive” throughout. This compound showed a minimum inhibitory concentration (MIC) against Neisseria gonorrhoeae of 32 µg/mL (≈ 118 µM). The EC50 with P388 [9] amounted to 1.23 µg/mL (≈ 4.52 µM). Besides, the inhibition on Tubulin (Bos taurus) [12] was found to be 47%; at Tubulin (Bos taurus) [13], 69%. This compound also had an IC50 against Tubulin [20] of 2.6 µM.
